Measurements as given in ChEMBL document CHEMBL4359895, “Discovery and biological evaluation of darolutamide derivatives as inhibitors and down-regulators of wild-type AR and the mutants” (Eur J Med Chem, 2019).
Activity calls are given as the source filed them. No cut-off for these calls is given here.

Columns and labels:
LNCaP = experiment: Antiproliferative activity against human LNCAP expressing AR assessed as reduction in cell viability incubated for 6 days by CCK-8 assay; assay type: functional, cell-based; conditions: 144 h
Procedure, shortened: (§1)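 Cell proliferation assay run on LNCaP/AR, VCaP, 22Rv1, PC-3 and L-02 cells, with PC-3 and L-02 serving as AR-independent toxicity controls. IC50 fitted in GraphPad Prism 5 as the mean of at least two experiments, each in duplicate. Deviations under 35%.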

VCaP = experiment: Antiproliferative activity against human VCaP expressing AR assessed as reduction in cell viability incubated for 6 days by CCK-8 assay; assay type: functional, cell-based; conditions: 144 h; procedure, shortened: as §1
CWR22R = experiment: Antiproliferative activity against human 22Rv1 expressing AR assessed as reduction in cell viability incubated for 6 days by CCK-8 assay; assay type: functional, cell-based; conditions: 22Rv1, 144 h; procedure, shortened: as §1
PC-3 = experiment: Cytotoxicity against human PC3 assessed as reduction in cell viability incubated for 6 days by CCK-8 assay; assay type: cell-based; conditions: PC-3, 144 h; procedure, shortened: as §1
L02 = experiment: Cytotoxicity against human L02 assessed as reduction in cell viability incubated for 6 days by CCK-8 assay; assay type: cell-based; conditions: L02, 144 h; procedure, shortened: as §1
[1] = target: T1, Androgen receptor (Homo sapiens) (UniProt P10275); experiment: Inhibition of AR in human HEK293 cells assessed as decrease in receptor transactivation at 10 uM incubated for 24 hrs by dual luciferase reporter gene assay; assay type: cell-based
T1 sequence (whole entry): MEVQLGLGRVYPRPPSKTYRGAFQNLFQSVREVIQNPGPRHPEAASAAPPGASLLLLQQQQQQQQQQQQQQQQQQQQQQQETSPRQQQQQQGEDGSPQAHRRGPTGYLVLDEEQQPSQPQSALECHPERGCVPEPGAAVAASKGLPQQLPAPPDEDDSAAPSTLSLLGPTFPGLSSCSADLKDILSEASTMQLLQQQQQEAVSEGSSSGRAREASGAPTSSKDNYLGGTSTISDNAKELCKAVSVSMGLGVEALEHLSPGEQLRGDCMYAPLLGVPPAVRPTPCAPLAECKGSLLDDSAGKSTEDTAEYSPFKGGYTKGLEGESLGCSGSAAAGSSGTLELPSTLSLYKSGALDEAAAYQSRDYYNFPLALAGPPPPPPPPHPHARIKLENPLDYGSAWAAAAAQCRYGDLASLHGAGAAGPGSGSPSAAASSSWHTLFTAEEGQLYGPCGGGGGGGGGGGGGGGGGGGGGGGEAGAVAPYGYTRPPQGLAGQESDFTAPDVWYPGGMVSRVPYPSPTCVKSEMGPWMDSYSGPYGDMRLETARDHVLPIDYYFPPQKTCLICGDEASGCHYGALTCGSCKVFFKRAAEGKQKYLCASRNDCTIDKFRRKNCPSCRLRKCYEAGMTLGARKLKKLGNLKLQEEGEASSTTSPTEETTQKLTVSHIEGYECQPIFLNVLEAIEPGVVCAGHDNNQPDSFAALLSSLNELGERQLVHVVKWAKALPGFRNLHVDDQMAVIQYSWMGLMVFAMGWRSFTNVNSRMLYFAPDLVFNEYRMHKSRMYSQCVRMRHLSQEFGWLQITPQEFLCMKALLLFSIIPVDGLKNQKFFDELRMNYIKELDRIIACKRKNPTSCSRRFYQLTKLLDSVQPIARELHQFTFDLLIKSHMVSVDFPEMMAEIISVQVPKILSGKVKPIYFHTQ
Procedure, shortened: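 HEK 293 cells transiently co-transfected with wt-AR expression vector and an androgen-responsive luciferase reporter construct. Cells given 2 nM testosterone plus 10 µM test compound (final concentrations). Read-out by luciferase, mean ± SD, n = 3.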

| SMILES | IC50 (LNCaP) [µM] | IC50 (VCaP) [µM] | inhibition [1] | IC50 (CWR22R) [µM] | IC50 (PC-3) [µM] | IC50 (L02) [µM] |
| --- | --- | --- | --- | --- | --- | --- |
| C[C@@H](Cn1ccc(-c2ccc(C#N)c(Cl)c2)n1)NC(=O)c1cc[nH]n1 | 1 | – | – | > 30 | 18.7 | > 30 |
| CC(=O)c1ccc(S(=O)(=O)N[C@@H](C)Cn2ccc(-c3ccc(C#N)c(Cl)c3)n2)cc1 | 5.23 | 3.95 | – | – | > 30 | – |
| CC(O)c1cccc(C(=O)N[C@@H](C)Cn2ccc(-c3ccc(C#N)c(Cl)c3)n2)c1 (stereo not given in full) | 2.28 | 0.9 | Active | 20.1 | > 30 | – |
| C[C@@H](Cn1ccc(-c2ccc(C#N)c(Cl)c2)n1)NS(=O)(=O)c1cn(C)cn1 | > 30 | 13.6 | – | – | > 30 | – |
| C[C@@H](Cn1ccc(-c2ccc(C#N)c(Cl)c2)n1)Nc1ccccc1 | 0.71 | > 30 | – | > 30 | 3.21 | 29.4 |
| C[C@@H](Cn1ccc(-c2cc(F)c(C#N)c(Cl)c2)n1)NC(=O)Nc1cc(C(C)(C)C)[nH]n1 | 1.63 | 5.12 | – | – | > 30 | 15 |
| CC(Cn1ccc(-c2ccc(C#N)c(Cl)c2)n1)C(=O)Nc1cccc(C(C)O)c1 (racemic) | 4.15 | > 30 | Active | – | > 30 | – |
| CC(O)c1ccc(C(=O)N[C@@H](C)Cn2ccc(-c3ccc(C#N)c(Cl)c3)n2)cc1 (stereo not given in full) | 3.69 | 0.91 | – | 9.05 | > 30 | > 30 |
| C[C@@H](Cn1ccc(-c2ccc(C#N)c(Cl)c2)n1)Nc1ccccn1 | 1.11 | – | – | > 30 | – | – |
| C[C@@H](Cn1ccc(-c2ccc(C#N)c(Cl)c2)n1)Nc1cncnc1 | 2.07 | > 30 | – | > 30 | > 30 | > 30 |
| C[C@@H](Cn1ccc(-c2ccc(C#N)c(Cl)c2)n1)Nc1ccncc1 | 2.56 | 9.9 | – | 11.5 | – | – |
| CC(=O)c1cc(C(=O)N[C@@H](C)Cn2ccc(-c3cc(F)c(C#N)c(Cl)c3)n2)n[nH]1 | 1.1 | – | – | > 30 | > 30 | 27.7 |
| C[C@@H](Cn1ccc(-c2ccc(C#N)c(Cl)c2)n1)Nc1ncccn1 | 1.18 | 0.48 | – | 12.5 | > 30 | > 30 |
| C[C@@H](Cn1ccc(-c2ccc(C#N)c(Cl)c2)n1)NS(=O)(=O)c1cccnc1 | 6.14 | 2.45 | – | – | > 30 | – |
| C[C@@H](Cn1ccc(-c2ccc(C#N)c(Cl)c2)n1)NC(=O)C1CC(=O)C1 | 3.04 | 22.5 | – | – | > 30 | – |
| CC(=O)c1cccc(NC(=O)C(C)Cn2ccc(-c3ccc(C#N)c(Cl)c3)n2)c1 (racemic) | 1.54 | 2.98 | – | – | > 30 | – |
| C[C@H](Cn1ccc(-c2ccc(C#N)c(Cl)c2)n1)Nc1ncnc2nc[nH]c12 | 0.85 | 2 | – | 10.6 | 1.56 | – |
| Cc1ccnc(N[C@@H](C)Cn2ccc(-c3ccc(C#N)c(Cl)c3)n2)n1 | 1.33 | 0.85 | – | 4.76 | > 30 | > 30 |
| C[C@@H](Cn1ccc(-c2ccc(C#N)c(Cl)c2)n1)Nc1nccc(Cl)n1 | 1.4 | > 30 | – | > 30 | > 30 | – |
| C[C@@H](Cn1ccc(-c2ccc(C#N)c(Cl)c2)n1)NC(=O)c1cccc(OCC(O)CO)c1 (stereo not given in full) | 0.74 | 0.59 | – | > 30 | > 30 | > 30 |
| CC(O)c1cc(C(=O)N[C@H](C)Cn2ccc(-c3ccc(C#N)c(Cl)c3)n2)n[nH]1 (stereo not given in full) | 1.65 | – | – | > 30 | > 30 | – |
| COC(=O)/C=C/C(=O)N[C@@H](C)Cn1ccc(-c2ccc(C#N)c(Cl)c2)n1 | 2.46 | 5.23 | – | – | > 30 | – |
| CC(Cn1ccc(-c2ccc(C#N)c(Cl)c2)n1)C(=O)Nc1cc[nH]n1 (racemic) | > 30 | > 30 | – | – | > 30 | – |
| C[C@@H](Cn1ccc(-c2ccc(C#N)c(Cl)c2)n1)Nc1cccnc1 | 0.43 | > 30 | Active | 21.6 | > 30 | > 30 |
| CC(=O)c1cc(C(=O)N[C@@H](C)Cn2ccc(-c3ccc(C#N)c(Cl)c3)n2)n[nH]1 | 1.13 | – | – | > 30 | > 30 | – |

Continued, in another order:

| IC50 (LNCaP) [µM] | IC50 (VCaP) [µM] | inhibition [1] | SMILES | IC50 (CWR22R) [µM] | IC50 (PC-3) [µM] | IC50 (L02) [µM] |
| --- | --- | --- | --- | --- | --- | --- |
| 3.09 | 4.02 | – | C[C@@H](Cn1ccc(-c2ccc(C#N)c(Cl)c2)n1)Nc1cccc2ccncc12 | 4.72 | 5.13 | – |
| 2.28 | 12.4 | – | C[C@@H](Cn1ccc(-c2ccc(C#N)c(Cl)c2)n1)Nc1cncc2ccccc12 | – | – | – |
| 4.81 | 2.41 | – | C[C@@H](Cn1ccc(-c2ccc(C#N)c(Cl)c2)n1)Nc1ccnc2ccccc12 | 4.29 | – | – |
| 1.91 | 1.58 | – | C[C@@H](Cn1ccc(-c2ccc(C#N)c(Cl)c2)n1)Nc1cc2ccccc2cn1 | 12 | – | – |
| 3.41 | 1.54 | – | COc1ccc(C(=O)N[C@@H](C)Cn2ccc(-c3ccc(C#N)c(Cl)c3)n2)cc1 | – | > 30 | – |
| 2.3 | 0.87 | – | C[C@@H](Cn1ccc(-c2ccc(C#N)c(Cl)c2)n1)Nc1ccc2ccccc2n1 | 7.95 | > 30 | – |
| 0.51 | 2.26 | – | C[C@@H](Cn1ccc(-c2ccc(C#N)c(Cl)c2)n1)Nc1ccc2cnccc2c1 | 2.98 | – | – |
| 1.83 | – | – | C[C@@H](Cn1ccc(-c2ccc(C#N)c(Cl)c2)n1)NC(=O)c1ccccc1 | – | > 30 | – |
| 1.87 | 1.94 | – | C[C@@H](Cn1ccc(-c2ccc(C#N)c(Cl)c2)n1)Nc1cnc2ccccc2c1 | 6.04 | – | – |
| 2.1 | 1.47 | – | C[C@@H](Cn1ccc(-c2ccc(C#N)c(Cl)c2)n1)Nc1nccc2ccccc12 | 3.57 | > 30 | – |
| 3.6 | 1.4 | – | CC(=O)c1ccc(C(=O)N[C@@H](C)Cn2ccc(-c3ccc(C#N)c(Cl)c3)n2)cc1 | – | > 30 | 15.3 |
| 13 | > 30 | – | C[C@@H](Cn1ccc(-c2ccc(C#N)c(Cl)c2)n1)Nc1ccc2ncccc2c1 | – | – | – |
| 2.66 | 2.7 | – | C[C@@H](Cn1ccc(-c2ccc(C#N)c(Cl)c2)n1)Nc1nc(Cl)nc2nc[nH]c12 | 4.38 | > 30 | 14.5 |
| 0.49 | 2.13 | – | C[C@@H](Cn1ccc(-c2ccc(C#N)c(Cl)c2)n1)Nc1ccc2c(ccn2C)c1 | 12 | – | – |
| 0.87 | 28.1 | – | C[C@@H](Cn1ccc(-c2ccc(C#N)c(Cl)c2)n1)Nc1cccc2ccccc12 | > 30 | – | – |
| 2.66 | 3.22 | – | C[C@@H](Cn1ccc(-c2ccc(C#N)c(Cl)c2)n1)Nc1ccc2cccnc2c1 | 5.82 | 11.2 | – |
| 7.7 | 4.61 | – | C[C@@H](Cn1ccc(-c2ccc(C#N)c(Cl)c2)n1)Nc1ccc2ccccc2c1 | 4.61 | – | 26.8 |
| 0.87 | > 30 | – | C[C@@H](Cn1ccc(-c2ccc(C#N)c(Cl)c2)n1)Nc1cccc2cnccc12 | 21.2 | – | – |
| 0.97 | > 30 | – | C[C@H](Cn1ccc(-c2ccc(C#N)c(Cl)c2)n1)Nc1ncnc2ccccc12 | 9.71 | – | – |
| 1.81 | 2.19 | – | C[C@@H](Cn1ccc(-c2ccc(C#N)c(Cl)c2)n1)NC(=O)c1ccccc1F | – | > 30 | – |
| 0.79 | > 30 | – | C[C@@H](Cn1ccc(-c2ccc(C#N)c(Cl)c2)n1)Nc1cccc2cccnc12 | > 30 | – | – |
